Consider 8 molecules from ChEMBL document CHEMBL1138691, “Substituted furo[3,2-b]pyridines: novel bioisosteres of 5-HT 1F receptor agonists” (Bioorg Med Chem Lett, 2004).

The term Ki denotes the dissociation constant of the complex between target and ligand, obtained from inhibition or displacement. Broadly, the Emax is the maximal effect, on the per cent scale that the assay sets. Usually EC50 stands for the concentration needed to bring the measured effect to its halfway point. A low value points to greater potency.

In assay [1] the target is T1, 5-hydroxytryptamine receptor 1F (Homo sapiens, UniProt P30939).
T1 sequence (P30939 whole entry): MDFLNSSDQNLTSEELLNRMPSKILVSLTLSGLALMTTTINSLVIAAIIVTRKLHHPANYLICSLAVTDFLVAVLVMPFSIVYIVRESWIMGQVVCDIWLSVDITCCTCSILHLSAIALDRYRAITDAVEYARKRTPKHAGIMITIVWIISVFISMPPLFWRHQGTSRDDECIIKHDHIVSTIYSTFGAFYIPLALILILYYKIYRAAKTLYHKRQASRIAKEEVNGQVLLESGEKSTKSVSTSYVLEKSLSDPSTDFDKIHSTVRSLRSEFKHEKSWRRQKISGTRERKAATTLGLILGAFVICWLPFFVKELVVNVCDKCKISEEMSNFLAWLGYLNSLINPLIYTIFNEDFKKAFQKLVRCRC
The experiment in a line: In vitro binding affinity for human 5-hydroxytryptamine 1F receptor. A digest of the protocol: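 Radioligand binding in cell lines expressing the human 5-HT receptor; Ki reported as mean of three or more experiments with SEM.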

Assay [2] in a line: Ratio of the Ki value for human 5-HT1A receptor versus human 5-HT1F receptor. A digest of the protocol:
(§1)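 Selectivity ratio: Ki at human 5-HT1A, 5-HT1B or 5-HT1D receptor divided by Ki at human 5-HT1F receptor. Each Ki from radioligand binding in cell lines expressing the relevant human receptor, derived from two or more experiments.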

Assay [3] is described as follows: Ratio of the Ki value for human 5-HT1B receptor versus human 5-HT1F receptor. A digest of the protocol: as §1
The nature of assay [4]: Ratio of the Ki value for human 5-HT1D receptor versus human 5-HT1F receptor. A digest of the protocol: as §1
Assay [5] addresses Serotonin (5-HT) receptor (Homo sapiens) (UniProt P30939+P41595+Q13639+P28222+P46098+P08908+P28221+P28223+P28335+P28566+P34969+P50406+P47898+A5X5Y0+O95264+Q70Z44+Q8WXA8). The experiment in a line: Maximum stimulation of [35S]GTP-gamma-S, binding expressed relative to the maximal effect of 5-hydroxytryptamine. In kind it is functional. A digest of the protocol: (§2)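 [35S]GTP-γ-S binding stimulated in mouse LM(tk-) cells expressing human 5-HT1F receptor; means of at least two separate experiments, each run in triplicate, with SEM.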
On the technique in general: Binding of GTPγS marks nucleotide exchange on a G protein.

Assay [6] has as its target T1, 5-hydroxytryptamine receptor 1F. As to the kind of experiment: Concentration required for stimulation of [35S]GTP-gamma-S, binding in mouse LM(tk-1) cells expressing the human 5-hydroxytryptamine 1F receptor. In kind it is functional, cell-based. Summed up:
as §2

`Cc1[nH]c2ccc(NC(=O)c3ccc(F)cc3)cc2c1CCN(C)C`: in assay [1], the Ki was 8.2 nM. The Selectivity ratio in assay [2] turned out to be 32; in assay [3] it was 130; in assay [4], 200.
For the molecule `CN1CCC(c2coc3ccc(NC(=O)c4c(F)cccc4Cl)nc23)CC1`, in assay [1], the Ki came to 2.9 nM. In addition, in assay [5], the Emax amounted to 87%. For the same molecule, the EC50 in assay [6] was determined as 68.7 nM. In addition, the figures for the Selectivity ratio in assay [2], in assay [3] and in assay [4] were 103, 164 and 31, respectively.
Turning to `CN1CCC(c2c[nH]c3ccc(NC(=O)c4ccc(F)cc4)cc23)CC1`, the inhibitory constant (Ki) in assay [1] worked out at 1.6 nM. Besides, the Selectivity ratio in assay [2] stood at 7; in assay [3] it was 85; in assay [4], 86.
The matching figures for `Cc1oc2ccc(NC(=O)c3ccc(F)cc3)nc2c1CCN(C)C`: 13.5 nM, 65, 42 and 19.
In assay [1], `CN1CCC(c2coc3ccc(NC(=O)c4ccc(F)cc4Cl)nc23)CC1` registered a Ki of 3 nM. In assay [5], this molecule yielded an Emax of 92%. The EC50 in assay [6] was 27.7 nM. Also, the Selectivity ratio came out at 47 in assay [2], 177 in assay [3] and 165 in assay [4].
With `CN1CCC(c2c[nH]c3ccc(NC(=O)c4ccc(F)cc4)nc23)CC1`, the Selectivity ratio was 7.3 in assay [2], 160 in assay [3] and 960 in assay [4].
`CN1CCC(c2coc3ccc(NC(=O)c4ccc(F)cc4)nc23)CC1`: the Ki in assay [1] is 3.1 nM. This molecule also came in with an Emax in assay [5] of 88%. Also, in assay [6], it took 66 nM to reach a half-maximal effect (EC50). Further, the Selectivity ratio was 134 in assay [2], over 1000 in assay [3] and over 1000 in assay [4].
With `CN1CCC(c2coc3ccc(NC(=O)c4c(F)cc(F)cc4F)nc23)CC1`, the Ki in assay [1] was 2.3 nM. Also, the Emax in assay [5] came out at 87%. Also, the response in assay [6] was half-maximal at 91.7 nM (EC50). The Selectivity ratio is 57 in assay [2], 181 in assay [3] and 62 in assay [4].
